Data reported in ChEMBL document CHEMBL1123671, “1-Aryl-2-(aminomethyl)cyclopropanecarboxylic acid derivatives. A new series of potential antidepressants” (J Med Chem, 1987).

Legend:
[1] = Ability to kill 50% of the animals after 24h, when administered perorally; type: ADME, organism-based; details: mouse, in vivo, po
Mus musculus [2] = assay: Antagonism of tetrabenazine-induced ptosis in mice was evaluated after oral administration; type: functional
In short: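 Mice dosed orally at various doses (highest 30 mg/kg) 30 min before tetrabenazine 40 mg/kg ip. Blepharoptosis scored 0–2 thirty minutes after tetrabenazine. Group score sums expressed as percentage.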

Mus musculus [3] = assay: Potentiation of 5-hydroxytryptophan-induced head twitch in mice after oral administration; type: functional
Mus musculus [4] = assay: Ability to kill 50% of the animals (administered orally), after sublethal dose of yohimbine (25 mg/Kg) when given subcutaneously.; type: functional
Mus musculus [5] = species: Mus musculus; assay: % increase of the diameter of the test pupil (% mydriasis) in comparison with that of the control pupil.; type: functional, organism-based
In short: (§1)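 One drop (0.1 mL) of a 1% aqueous solution instilled into the left eye of 10 mice; right eye as untreated control. Both pupil diameters measured by ocular micrometer; mean mydriasis given as percent increase of test pupil diameter over control pupil.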

Mus musculus [6] = species: Mus musculus; assay: Percent increase of the diameter of the test pupil (% mydriasis) in comparison with that of the control pupil.; type: functional; in short: as §1
Mus musculus [7] = assay: Compound was tested for its ability to kill 50% of the animals after 24h, when administered perorally; type: functional; details: po

SMILES | LD50 at 24 h [1] [mg/kg] | ED50 (Mus musculus [2]) [mg/kg] | ED50 (Mus musculus [3]) [mg/kg] | ED50 (Mus musculus [4]) [mg/kg] | Mydriasis (Mus musculus [5]) | Mydriasis (Mus musculus [6]) [%] | LD50 (Mus musculus [7]) [mg/kg]
CCN(CC)C(=O)[C@]1(c2ccc(F)cc2)CC1CN.Cl (stereo not given in full) | 422 | 10 | 50 | 5 | Not significant | – | –
CCOC(=O)[C@@]1(c2ccc(Cl)cc2)CC1CN(C)C.Cl (stereo not given in full) | 422 | 6 | 35 | 2 | – | 24 | –
CCCCN(CCCC)C(=O)[C@@]1(c2ccccc2)CC1CN.O=C(O)C(=O)O (stereo not given in full) | 562 | > 30 | > 100 | > 100 | Not significant | – | –
CCOC(=O)[C@@]1(c2ccc(OC)cc2)CC1CN(C)C.Cl (stereo not given in full) | 562 | – | – | > 30 | – | 38 | –
CCOC(=O)[C@@]1(c2ccccc2)CC1CNC.Cl (stereo not given in full) | 562 | – | – | 30 | – | 62 | –
CN(C)CCCN1c2ccccc2CCc2ccccc21 [IMIPRAMINE] | – | 5 | 60 | 7 | – | 61 | –
CCNC(=O)[C@@]1(c2ccccc2)CC1CN.O=C(O)C(=O)O (stereo not given in full) | 316 | > 30 | > 100 | 19 | Not significant | – | –
NCC1C[C@@]1(C(=O)N1CCCC1)c1ccccc1.O=C(O)C(=O)O (stereo not given in full) | 562 | 20 | > 100 | 48 | – | 12 | –
Cc1ccc([C@]2(C(=O)OC(C)C)CC2CN)cc1.Cl (stereo not given in full) | 1000 | 17 | 100 | 30 | Not significant | – | –
CN(C)CCCN1c2ccccc2CCc2ccc(Cl)cc21 [CLOMIPRAMINE] | 556 | 9 | 37 | 5 | – | 38 | –
CCOC(=O)[C@@]1(c2ccc(F)cc2)CC1CN(C)C.Cl (stereo not given in full) | 562 | 8 | – | 12 | – | 76 | –
CCOC(=O)[C@@]1(c2ccccc2)CC1CNCc1ccccc1.Cl (stereo not given in full) | 316 | – | – | > 30 | – | 16 | –
CCCCN(C)CC1C[C@@]1(C(=O)OCC)c1ccccc1.Cl (stereo not given in full) | 255 | – | – | 27 | – | 61 | –
CCOC(=O)[C@@]1(c2ccccc2)CC1CN1CCCC1.Cl (stereo not given in full) | 562 | – | – | > 100 | – | 53 | –
CCN(CC)C(=O)[C@]1(c2ccccc2)C[C@H]1CN.Cl | 237 | 0.5 | > 100 | 0.5 | Not significant | – | –
CCOC(=O)[C@@]1(c2ccccc2)CC1CN(C(C)C)C(C)C.O=C(O)/C=C\C(=O)O (stereo not given in full) | 750 | – | – | 70 | – | 49 | –
CCOC(=O)[C@@]1(c2ccccc2)CC1CN(C)C.Cl (stereo not given in full) | > 1000 | 1.4 | – | 10 | – | 40 | –
CC(C)OC(=O)[C@@]1(c2ccccc2)CC1CN(C)C.Cl (stereo not given in full) | 422 | 7 | – | 18 | – | 73 | –

SMILES | LD50 at 24 h [1] [mg/kg] | ED50 (Mus musculus [2]) [mg/kg] | ED50 (Mus musculus [3]) [mg/kg] | ED50 (Mus musculus [4]) [mg/kg] | Mydriasis (Mus musculus [5]) | Mydriasis (Mus musculus [6]) [%] | LD50 (Mus musculus [7]) [mg/kg]
CC(C)OC(=O)[C@@]1(c2ccc(Cl)cc2)CC1CN.Cl (stereo not given in full) | 255 | 8 | 50 | 2 | – | 23 | –
Cl.NCC1C[C@@]1(C(=O)O)c1ccccc1 (stereo not given in full) | > 1000 | > 30 | > 100 | > 100 | Not significant | – | –
C=CCOC(=O)[C@@]1(c2ccccc2)CC1CN(C)C.O=C(O)/C=C/C(=O)O (stereo not given in full) | 1000 | – | – | 16 | – | 44 | –
CCN(CC)C(=O)[C@@]1(c2ccccc2)CC1CNC.O=C(O)C(=O)O (stereo not given in full) | 316 | 13 | > 100 | 4 | Not significant | – | –
COC(=O)[C@@]1(c2ccccc2)CC1CN(C)C.Cl (stereo not given in full) | 750 | 30 | – | 29 | – | 60 | –
CCCCCCN(CCCCCC)C(=O)[C@@]1(c2ccccc2)CC1CN.O=C(O)C(=O)O (stereo not given in full) | – | > 30 | > 1000 | > 100 | Not significant | – | > 1000
CCOC(=O)[C@@]1(c2ccccc2)CC1CN.Cl (stereo not given in full) | 316 | 30 | 73 | 100 | – | 33 | –
CCN(CC)C(=O)[C@]1(c2cccc(Cl)c2)CC1CN.Cl (stereo not given in full) | 100 | 0.9 | > 10 | 3 | Not significant | – | –
CCOC(=O)[C@@]1(c2ccccc2)CC1CN(C)CCO.O=C(O)/C=C/C(=O)O (stereo not given in full) | > 1000 | – | – | 56 | – | 23 | –
CCCN(CCC)C(=O)[C@@]1(c2ccccc2)CC1CN.O=C(O)C(=O)O (stereo not given in full) | 100 | 5.5 | – | 9 | – | 27 | –
CCOC(=O)[C@@]1(c2ccccc2)CC1CN(CCO)CCO.O=C(O)/C=C\C(=O)O (stereo not given in full) | > 1000 | – | – | > 100 | Not significant | – | –
CC(C)N(C(=O)[C@@]1(c2ccccc2)CC1CN)C(C)C.Cl (stereo not given in full) | 100 | 30 | > 30 | 15 | Not significant | – | –
CNCCCN1c2ccccc2CCc2ccccc21 [DESIPRAMINE] | 572 | 3 | > 100 | 2 | – | 46 | –
CCCOC(=O)[C@@]1(c2ccccc2)CC1CN(C)C.O=C(O)/C=C/C(=O)O (stereo not given in full) | 562 | 30 | > 100 | 25 | – | 55 | –
CCN(CC)C(=O)[C@]1(c2ccc(Cl)cc2)CC1CN.Cl (stereo not given in full) | 422 | 9 | > 100 | 3 | – | 11 | –
CCN(CC)C(=O)[C@]1(c2ccccc2)C[C@@H]1CN.Cl [1R,2S-MILNACIPRAN HYDROCHLORIDE] | 562 | > 30 | > 100 | > 100 | Not significant | – | –
CCOC(=O)[C@@]1(c2ccccc2)CC1CN(C)CCc1ccccc1.Cl (stereo not given in full) | 1000 | > 30 | > 30 | 15 | – | 30 | –
CC(C)OC(=O)[C@@]1(c2ccccc2)CC1CN.Cl (stereo not given in full) | 100 | – | 54 | 18 | – | 20 | –
